Results taken from article PMC9302689 (British Journal of Clinical Pharmacology, 2022).

Tested on: healthy male subjects
Assay: Pharmaco-EEG
Format: in vivo, human
Details: 12-hour post-dose period
In short: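 Continuous EEG was recorded from 21 electrodes placed by the 10–20 system, with mastoid electrodes replacing the earlobe ones. Recordings followed IPEG guidelines, twice pre-dose and at 0.5–10 h post-dose. Power spectra for Fz-Cz and Pz-O derivations were split into bands to give total band power (μV). Values were ln-transformed, analysed by MMRM over 12 h against pooled placebo, and back-transformed.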

SMILES: CN1CCC23CCCCC2C1Cc1ccc(C(N)=O)cc13 (stereo not drawn) [ALKS 7119, (9α, 13α)‐17‐methylmorphinan‐3‐carboxamide]
- Alpha-power Fz-Cz, LSM CFB (3 mg single oral dose): 0.01 Hz
- Alpha-power Fz-Cz, estimate of difference compared to placebo (3 mg single oral dose): 0 [−0.97, 0.97] P = 1.00 Hz
- Alpha-power Pz-Oz, LSM CFB (3 mg single oral dose): −0.06 Hz
- Alpha-power Pz-Oz, estimate of difference compared to placebo (3 mg single oral dose): −0.16 [−0.41, 0.10] P = .23 Hz
- Beta-power Fz-Cz, LSM CFB (3 mg single oral dose): 0.03 Hz
- Beta-power Fz-Cz, estimate of difference compared to placebo (3 mg single oral dose): −0.09 [−0.31, 0.14] P = .45 Hz
- Beta-power Pz-Oz, LSM CFB (3 mg single oral dose): −0.03 Hz
- Beta-power Pz-Oz, estimate of difference compared to placebo (3 mg single oral dose): −0.16 [−0.36, 0.04] P = .11 Hz
- Delta-power Fz-Cz, LSM CFB (3 mg single oral dose): 0 Hz
- Delta-power Fz-Cz, estimate of difference compared to placebo (3 mg single oral dose): −0.11 [−0.32, 0.10] P = .32 Hz
- Delta-power Pz-Oz, LSM CFB (3 mg single oral dose): −0.12 Hz
- Delta-power Pz-Oz, estimate of difference compared to placebo (3 mg single oral dose): −0.18 [−0.41, 0.05] P = .12 Hz
- Gamma-power Fz-Cz, LSM CFB (3 mg single oral dose): 0.05 Hz
- Gamma-power Fz-Cz, estimate of difference compared to placebo (3 mg single oral dose): −0.04 [−0.25, 0.16] P = .66 Hz
- Gamma-power Pz-Oz, LSM CFB (3 mg single oral dose): 0.09 Hz
- Gamma-power Pz-Oz, estimate of difference compared to placebo (3 mg single oral dose): −0.12 [−0.37, 0.13] P = .35 Hz
- Theta-power Fz-Cz, LSM CFB (3 mg single oral dose): −0.06 Hz
- Theta-power Fz-Cz, estimate of difference compared to placebo (3 mg single oral dose): −0.14 [−0.36, 0.09] P = .23 Hz
- Theta-power Pz-Oz, LSM CFB (3 mg single oral dose): −0.1 Hz
- Theta-power Pz-Oz, estimate of difference compared to placebo (3 mg single oral dose): −0.17 [−0.40, 0.06] P = .15 Hz
- Alpha-power Fz-Cz, LSM CFB (10 mg single oral dose): 0.09 Hz
- Alpha-power Fz-Cz, estimate of difference compared to placebo (10 mg single oral dose): 0.15 [−0.94, 1.24] P = .79 Hz
- Alpha-power Pz-Oz, LSM CFB (10 mg single oral dose): 0.11 Hz
- Alpha-power Pz-Oz, estimate of difference compared to placebo (10 mg single oral dose): 0.01 [−0.25, 0.27] P = .94 Hz
- Beta-power Fz-Cz, LSM CFB (10 mg single oral dose): 0.08 Hz
- Beta-power Fz-Cz, estimate of difference compared to placebo (10 mg single oral dose): −0.03 [−0.26, 0.19] P = .78 Hz
- Beta-power Pz-Oz, LSM CFB (10 mg single oral dose): 0.14 Hz
- Beta-power Pz-Oz, estimate of difference compared to placebo (10 mg single oral dose): 0.01 [−0.19, 0.21] P = .91 Hz
- Delta-power Fz-Cz, LSM CFB (10 mg single oral dose): 0.05 Hz
- Delta-power Fz-Cz, estimate of difference compared to placebo (10 mg single oral dose): −0.05 [−0.26, 0.16] P = .65 Hz
- Delta-power Pz-Oz, LSM CFB (10 mg single oral dose): 0.07 Hz
- Delta-power Pz-Oz, estimate of difference compared to placebo (10 mg single oral dose): 0.01 [−0.23, 0.24] P = .96 Hz
- Gamma-power Fz-Cz, LSM CFB (10 mg single oral dose): 0.09 Hz
- Gamma-power Fz-Cz, estimate of difference compared to placebo (10 mg single oral dose): −0.01 [−0.21, 0.21] P = .95 Hz
- Gamma-power Pz-Oz, LSM CFB (10 mg single oral dose): 0.13 Hz
- Gamma-power Pz-Oz, estimate of difference compared to placebo (10 mg single oral dose): −0.08 [−0.33, 0.17] P = .54 Hz
- Theta-power Fz-Cz, LSM CFB (10 mg single oral dose): 0.02 Hz
- Theta-power Fz-Cz, estimate of difference compared to placebo (10 mg single oral dose): −0.05 [−0.28, 0.18] P = .65 Hz
- Theta-power Pz-Oz, LSM CFB (10 mg single oral dose): 0.04 Hz
- Theta-power Pz-Oz, estimate of difference compared to placebo (10 mg single oral dose): −0.03 [−0.26, 0.20] P = .79 Hz
- Alpha-power Fz-Cz, LSM CFB (25 mg single oral dose): −0.01 Hz
- Alpha-power Pz-Oz, LSM CFB (25 mg single oral dose): −0.01 Hz
- Alpha-power Pz-Oz, estimate of difference compared to placebo (25 mg single oral dose): −0.11 [−0.36, 0.15] P = .41 Hz
- Beta-power Fz-Cz, LSM CFB (25 mg single oral dose): 0.05 Hz
- Beta-power Fz-Cz, estimate of difference compared to placebo (25 mg single oral dose): −0.06 [−0.28, 0.16] P = .58 Hz
- Beta-power Pz-Oz, LSM CFB (25 mg single oral dose): 0.08 Hz
- Beta-power Pz-Oz, estimate of difference compared to placebo (25 mg single oral dose): −0.04 [−0.24, 0.15] P = .66 Hz
- Delta-power Fz-Cz, LSM CFB (25 mg single oral dose): −0.04 Hz
- Delta-power Fz-Cz, estimate of difference compared to placebo (25 mg single oral dose): −0.14 [−0.35, 0.07] P = .19 Hz
- Delta-power Pz-Oz, LSM CFB (25 mg single oral dose): 0 Hz
- Delta-power Pz-Oz, estimate of difference compared to placebo (25 mg single oral dose): −0.06 [−0.31, 0.17] P = .61 Hz
- Gamma-power Fz-Cz, LSM CFB (25 mg single oral dose): 0.06 Hz
- Gamma-power Fz-Cz, estimate of difference compared to placebo (25 mg single oral dose): −0.04 [−0.04, 0.16] P = .69 Hz
- Gamma-power Pz-Oz, LSM CFB (25 mg single oral dose): 0.16 Hz
- Gamma-power Pz-Oz, estimate of difference compared to placebo (25 mg single oral dose): −0.05 [−0.30, 0.20] P = .70 Hz
- Theta-power Fz-Cz, LSM CFB (25 mg single oral dose): −0.06 Hz
- Theta-power Fz-Cz, estimate of difference compared to placebo (25 mg single oral dose): −0.13 [−0.36, 0.09] P = .24 Hz
- Theta-power Pz-Oz, LSM CFB (25 mg single oral dose): −0.04 Hz
- Theta-power Pz-Oz, estimate of difference compared to placebo (25 mg single oral dose): −0.11 [−0.35, 0.12] P = .33 Hz
- Alpha-power Fz-Cz, LSM CFB (50 mg single oral dose): 0.08 Hz
- Alpha-power Fz-Cz, estimate of difference compared to placebo (50 mg single oral dose): 0.13 [−0.81, 1.07] P = .79 Hz
- Alpha-power Pz-Oz, LSM CFB (50 mg single oral dose): 0.03 Hz
- Alpha-power Pz-Oz, estimate of difference compared to placebo (50 mg single oral dose): −0.06 [−0.32, 0.19] P = .62 Hz
- Beta-power Fz-Cz, LSM CFB (50 mg single oral dose): 0.04 Hz
- Beta-power Fz-Cz, estimate of difference compared to placebo (50 mg single oral dose): −0.07 [−0.31, 0.15] P = .51 Hz
- Beta-power Pz-Oz, LSM CFB (50 mg single oral dose): 0.13 Hz
- Beta-power Pz-Oz, estimate of difference compared to placebo (50 mg single oral dose): 0 [−0.20, 0,20] P = 1.00 Hz
- Delta-power Fz-Cz, LSM CFB (50 mg single oral dose): 0 Hz
- Delta-power Fz-Cz, estimate of difference compared to placebo (50 mg single oral dose): −0.10 [−0.31, 0.11] P = .34 Hz
- Delta-power Pz-Oz, LSM CFB (50 mg single oral dose): 0.08 Hz
- Delta-power Pz-Oz, estimate of difference compared to placebo (50 mg single oral dose): 0.02 [−0.21, 0.25] P = .87 Hz
- Gamma-power Fz-Cz, LSM CFB (50 mg single oral dose): 0.01 Hz
- Gamma-power Fz-Cz, estimate of difference compared to placebo (50 mg single oral dose): −0.09 [−0.31, 0.11] P = .39 Hz
- Gamma-power Pz-Oz, LSM CFB (50 mg single oral dose): 0.08 Hz
- Gamma-power Pz-Oz, estimate of difference compared to placebo (50 mg single oral dose): −0.12 [−0.38, 0.13] P = .33 Hz
- Theta-power Fz-Cz, LSM CFB (50 mg single oral dose): 0.02 Hz
- Theta-power Fz-Cz, estimate of difference compared to placebo (50 mg single oral dose): −0.05 [−0.28, 0.17] P = .64 Hz
- Theta-power Pz-Oz, LSM CFB (50 mg single oral dose): 0.08 Hz
- Theta-power Pz-Oz, estimate of difference compared to placebo (50 mg single oral dose): 0.01 [−0.23, 0.24] P = .95 Hz
- Alpha-power Fz-Cz, LSM CFB (75 mg single oral dose): 0.16 Hz
- Alpha-power Fz-Cz, estimate of difference compared to placebo (75 mg single oral dose): 0.32 [−0.64, 1.29] P = .51 Hz
- Alpha-power Pz-Oz, LSM CFB (75 mg single oral dose): 0.14 Hz
- Alpha-power Pz-Oz, estimate of difference compared to placebo (75 mg single oral dose): 0.04 [−0.22, 0.30] P = .75 Hz
- Beta-power Fz-Cz, LSM CFB (75 mg single oral dose): 0.21 Hz
- Beta-power Fz-Cz, estimate of difference compared to placebo (75 mg single oral dose): 0.09 [−0.13, 0.32] P = .40 Hz
- Beta-power Pz-Oz, LSM CFB (75 mg single oral dose): 0.17 Hz
- Beta-power Pz-Oz, estimate of difference compared to placebo (75 mg single oral dose): 0.04 [−0.16, 0.24] P = .69 Hz
- Delta-power Fz-Cz, LSM CFB (75 mg single oral dose): 0.17 Hz
- Delta-power Fz-Cz, estimate of difference compared to placebo (75 mg single oral dose): 0.06 [−0.15, 0.27] P = .55 Hz
- Delta-power Pz-Oz, LSM CFB (75 mg single oral dose): 0.1 Hz
- Delta-power Pz-Oz, estimate of difference compared to placebo (75 mg single oral dose): 0.04 [−0.21, 0.27] P = .76 Hz
- Gamma-power Fz-Cz, LSM CFB (75 mg single oral dose): 0.27 Hz
- Gamma-power Fz-Cz, estimate of difference compared to placebo (75 mg single oral dose): 0.17 [−0.03, 0.37] P = .10 Hz
- Gamma-power Pz-Oz, LSM CFB (75 mg single oral dose): 0.27 Hz
- Gamma-power Pz-Oz, estimate of difference compared to placebo (75 mg single oral dose): 0.06 [−0.19, 0.32] P = .64 Hz
- Theta-power Fz-Cz, LSM CFB (75 mg single oral dose): 0.18 Hz
- Theta-power Fz-Cz, estimate of difference compared to placebo (75 mg single oral dose): 0.11 [−0.12, 0.33] P = .34 Hz
